{"data": "Assay results gathered from unrelated publications", "target": "Casein kinase I isoform delta (CSNK1D, Homo sapiens, UniProt P48730)", "note": "Compare with care: the assays were run in different laboratories."}
{"Structure (SMILES)": "COc1ccc2c(c1)O[C@H](c1ccc(OC)c(OC)c1)C[C@@H]2NC(=O)C1(c2ccc3c(c2)OC(F)(F)O3)CC1", "effect on": "cell-free assay", "technique": "competition with immobilised ligand", "concentration": "1 µM", "remaining binding": "92%"}
{"Structure (SMILES)": "NC(=O)c1nc(Nc2ccccc2)sc1NC(=O)C1CCCCC1", "effect on": "cell-free assay", "technique": "competition with immobilised ligand", "concentration": "10 µM", "remaining binding": "6.8%"}
{"Structure (SMILES)": "CNC(=O)Nc1ccc2c(c1)CC[C@@]21OC(=O)N(CC(=O)N(Cc2ccc(F)cc2)[C@@H](C)C(F)(F)F)C1=O", "effect on": "cell-free assay", "technique": "competition with immobilised ligand", "concentration": "1 µM", "remaining binding": "99%"}
{"Structure (SMILES)": "C[C@@H](c1ccc(-n2cnc3c(N)ncnc32)cc1)N1CCc2nn(C)c(Cc3ccccc3)c2C1=O", "effect on": "binding", "technique": "competition with immobilised ligand", "concentration": "0.1 µM", "remaining binding": "76%"}
{"Structure (SMILES)": "C[C@H]1CCN(c2nccc(-c3cnn4ncccc34)n2)C1", "effect on": "binding", "concentration": "1 µM", "remaining binding": "71%"}
{"Structure (SMILES)": "COc1cnc(Nc2cccc(S(N)(=O)=O)c2)nc1N1CCN(c2ccccc2)C(=O)C1", "effect on": "binding", "technique": "competition with immobilised ligand", "concentration": "1 µM", "remaining binding": "98%"}
{"Structure (SMILES)": "O=C(NCCCN1CCOCC1)c1ccc(Nc2nccc(-c3cc4ccccc4s3)n2)cc1", "effect on": "binding", "technique": "competition with immobilised ligand", "concentration": "1 µM", "remaining binding": "92%"}
{"Structure (SMILES)": "CC(=O)C1=C(C)N(c2cccc(C(F)(F)F)c2)C(=O)N[C@@H]1c1ccc(C#N)nc1", "effect on": "cell-free assay", "technique": "competition with immobilised ligand", "concentration": "1 µM", "remaining binding": "100%"}
{"Structure (SMILES)": "N[C@@H]1CCN(c2nccc(-c3cnn4ncccc34)n2)C1", "effect on": "binding", "concentration": "1 µM", "remaining binding": "14%"}
{"Structure (SMILES)": "C[C@@H]1CN(c2cc(-c3n[nH]c4ccc(OC5(C)CC5)cc34)ncn2)C[C@H](C)O1", "effect on": "cell-free assay", "technique": "competition with immobilised ligand", "concentration": "0.1 µM", "remaining binding": "80%"}
{"Structure (SMILES)": "FC(F)(F)Oc1cccc(-c2cnc3ccc(-c4ccncc4)nn23)c1", "effect on": "cell-free assay", "technique": "competition with immobilised ligand", "concentration": "5 µM", "remaining binding": "56%"}
{"Structure (SMILES)": "O=C(NCCCN1CCOCC1)c1ccc(Nc2ncc(Cl)c(-c3ccc(Cl)s3)n2)cc1", "effect on": "binding", "technique": "competition with immobilised ligand", "concentration": "1 µM", "remaining binding": "100%"}
{"Structure (SMILES)": "CC(C)(C)c1ccc(-c2nc(CBr)nn2-c2cccc(O)c2)cc1", "effect on": "cell-free assay", "technique": "competition with immobilised ligand", "concentration": "10 µM", "remaining binding": "82%"}
{"Structure (SMILES)": "N#Cc1ccccc1CSc1nnc2c(n1)[nH]c1ccccc12", "effect on": "binding", "technique": "competition with immobilised ligand", "concentration": "10 µM", "remaining binding": "86%"}
{"Structure (SMILES)": "F[C@@H]1CCN(c2nccc(-c3cnn4ncccc34)n2)C1", "effect on": "binding", "concentration": "1 µM", "remaining binding": "83%"}
{"Structure (SMILES)": "O=C(c1ccc(Nc2ncc(Cl)c(-c3ccc(Cl)s3)n2)cc1)N1CCC(N2CCCC2)CC1", "effect on": "binding", "technique": "competition with immobilised ligand", "concentration": "1 µM", "remaining binding": "100%"}
{"Structure (SMILES)": "C=CC(=O)N1CCC(C(=O)NCC(=O)N2CCN(c3nc(-c4cnc(N)nc4C(F)F)nc(N4CCOCC4)n3)CC2)CC1", "effect on": "binding", "technique": "competition with immobilised ligand", "concentration": "1 µM", "remaining binding": "100%"}
{"Structure (SMILES)": "CCOCCn1cc(C(=O)Nc2ccc(-n3nc(-c4cccnc4)cc3C(F)(F)F)cn2)ccc1=O", "effect on": "cell-free assay", "technique": "competition with immobilised ligand", "concentration": "1 µM", "remaining binding": "100%"}
{"Structure (SMILES)": "CN(C)c1nccc(-c2cnn3ncccc23)n1", "effect on": "binding", "concentration": "1 µM", "remaining binding": "62%"}
{"Structure (SMILES)": "Cc1c(NC(=O)c2cc(C(N)=O)nc3cc(F)ccc23)c(C(F)(F)F)nn1Cc1ccc(C(C)(C)C)cc1", "effect on": "cell-free assay", "technique": "competition with immobilised ligand", "concentration": "1 µM", "remaining binding": "81%"}
{"Structure (SMILES)": "CN(c1nccc(-c2cnn3ncccc23)n1)C1CC1", "effect on": "binding", "concentration": "1 µM", "remaining binding": "100%"}
{"Structure (SMILES)": "CNCc1ccccc1-c1csc([C@@H](C)Nc2nc(C)nc3cc(OC)c(OC)cc23)c1", "effect on": "cell-free assay", "technique": "competition with immobilised ligand", "concentration": "1 µM", "remaining binding": "82%"}
{"Structure (SMILES)": "CN(CCCC(F)(F)F)c1nccc(-c2cnn3ncccc23)n1", "effect on": "binding", "concentration": "1 µM", "remaining binding": "100%"}
{"Structure (SMILES)": "O=C(NCC1CCOCC1)c1n[nH]cc1NC(=O)c1c(F)cccc1F", "effect on": "binding", "technique": "competition with immobilised ligand", "concentration": "1 µM", "remaining binding": "77%"}
